According to ChEMBL document CHEMBL4342526, “Exploration of the Structural Space in 4(3H)-Quinazolinone Antibacterials” (J Med Chem, 2020):
≈ marks a conversion by molar mass, not a printed value. Calls of active or inactive are those of the source. The calls are words filed in the database; no cut-off is given here.

Tests used:
[1] = system: Staphylococcus aureus; experiment: Antibacterial activity against multi-drug resistant mec-positive Staphylococcus aureus USA300 measured after 16 to 20 hrs by microdilution method; assay type: functional
Method in brief: (§1)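 CLSI broth microdilution; two-fold serial compound dilutions in triplicate in cation-adjusted Mueller–Hinton broth with 2% NaCl, inoculum 5 × 10^5 CFU/mL; 37 °C for 16–20 h; MIC = lowest concentration with no visible growth.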

[2] = system: Staphylococcus aureus; experiment: Antibacterial activity against multi-drug resistant mecA-positive Staphylococcus aureus ATCC 27660 measured after 16 to 20 hrs by microdilution method; assay type: functional; method in brief: as §1
[3] = system: Staphylococcus aureus; experiment: Selectivity ratio of MIC for Staphylococcus aureus ATCC 29213 in presence of bovine serum albumin to MIC for Staphylococcus aureus ATCC 29213 in absence of bovine serum albumin; assay type: functional
Method in brief: (§2)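 S. aureus ATCC29213 MIC was run by CLSI microdilution in cation-adjusted Mueller–Hinton broth plus 2% NaCl, with and without 0.5% bovine serum albumin. Compounds were two-fold serially diluted in triplicate, inoculum was 5 × 10^5 CFU/mL, and plates were incubated at 37 °C for 16–20 h. The endpoint was the lowest concentration with no visible growth.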

[4] = AUC (0 to last) in ICR mouse at 5 mg/kg, iv by UV-UPLC analysis; assay type: ADME, organism-based; design: dose 5 mg/kg, route intravenous, time 0 - last; conditions: in vivo
Method in brief: (§3)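 Female ICR mice, 6–8 weeks old, 20–25 g. Each received 50 μL by tail-vein injection (5 or 10 mg/kg) of a filter-sterilized 2 or 4 mg/mL solution in 20% DMSO/10% Tween-80/70% water. Terminal blood was collected and plasma harvested by centrifugation. Plasma was precipitated with acetonitrile containing internal standard, and the supernatant was analyzed by C18 UPLC with UV detection at 285 nm.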

[5] = system: Staphylococcus aureus; experiment: Antibacterial activity against clindamycin/erythromycin/spectinomycin-resistant mec-positive Staphylococcus aureus NRS70 measured after 16 to 20 hrs by microdilution method; assay type: functional; method in brief: as §1
[6] = system: Staphylococcus aureus; experiment: Antibacterial activity against multi-drug resistant mecA-positive Staphylococcus aureus NRS119 measured after 16 to 20 hrs by microdilution method; assay type: functional; method in brief: as §1
[7] = system: Staphylococcus aureus; experiment: Antibacterial activity against Staphylococcus aureus ATCC 29213 measured after 16 to 20 hrs by microdilution method; assay type: functional
Method in brief: (§4)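 CLSI broth microdilution: two-fold serial dilutions in triplicate in cation-adjusted Mueller–Hinton broth with 2% NaCl, inoculum 5 × 10^5 CFU/mL, incubated at 37 °C for 16–20 h. MIC is the lowest concentration preventing visible growth.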

[8] = Selectivity index, ratio of IC50 for human HeLa cells to MIC for clindamycin/erythromycin/spectinomycin-resistant mec-positive Staphylococcus aureus NRS70; assay type: toxicity
Method in brief: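 HeLa cytotoxicity by XTT assay in triplicate, IC50 by nonlinear regression; ratio IC50 over broth microdilution MIC against NRS70.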

[9] = Clearance in ICR mouse at 5 mg/kg, iv by UV-UPLC analysis; assay type: ADME, organism-based; conditions: in vivo; method in brief: as §3
[10] = system: Staphylococcus aureus; experiment: Antibacterial activity against Staphylococcus aureus ATCC 29213 measured after 16 to 20 hrs in presence of bovine serum albumin by microdilution method; assay type: functional; method in brief: as §2
[11] = Protein binding in human plasma at 10 uM measured after 6 hrs UV-UPLC based rapid equilibrium dialysis method; assay type: ADME, cell-free
Method in brief: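 Rapid equilibrium dialysis: human plasma was cleared by centrifugation and spiked from a 1 mM DMSO stock to a final 10 μM, against 0.1 M PBS pH 7.4. Dialysis ran 6 h at 37 °C with orbital shaking. Buffer (free) and plasma (total) aliquots were mixed with internal standard in acetonitrile and measured by UPLC-UV at 285 nm. B% = (Cp−Cf)/Cp×100.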

[12] = system: HeLa; experiment: Cytotoxicity against human HeLa cells assessed as reduction in cell viability measured after 16 hrs by XTT assay; assay type: cell-based
Method in brief: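 HeLa cells (ATCC CCL-2), run in triplicate. Viability was read by XTT, and IC50 was obtained by nonlinear regression.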

[13] = Clearance in ICR mouse at 5 mg/kg, iv by UV-UPLC analysis relative to hepatic blood flow; assay type: ADME, organism-based; conditions: in vivo; method in brief: as §3
[14] = system: Enterococcus faecium; experiment: Antibacterial activity against Enterococcus faecium NCTC 7171 measured after 16 to 20 hrs by microdilution method; assay type: functional; method in brief: as §4
[15] = Solubility of the compound in water; assay type: physicochemical; conditions: buffer
[16] = system: Staphylococcus aureus; experiment: Bacteriostatic activity against clindamycin/erythromycin/spectinomycin-resistant mec-positive Staphylococcus aureus NRS70 assessed as log reduction in bacterial count at 0.5 to 16 times MIC by time-kill assay; assay type: functional
[17] = Volume of distribution in ICR mouse at 10 mg/kg, iv by UV-UPLC analysis; assay type: ADME, organism-based; conditions: in vivo; method in brief: as §3
[18] = system: Bacillus cereus; experiment: Antibacterial activity against Bacillus cereus ATCC 13061 measured after 16 to 20 hrs by microdilution method; assay type: functional; method in brief: as §4
[19] = system: Clostridioides difficile; experiment: Antibacterial activity against Clostridium difficile ATCC 43255 measured after 16 to 20 hrs by microdilution method; assay type: functional
[20] = system: Bacillus licheniformis; experiment: Antibacterial activity against Bacillus licheniformis ATCC 12759 measured after 16 to 20 hrs by microdilution method; assay type: functional; method in brief: as §4
[21] = system: Streptococcus pneumoniae; experiment: Antibacterial activity against Streptococcus pneumoniae ATCC 49619 measured after 16 to 20 hrs by microdilution method; assay type: functional; method in brief: as §4
[22] = target: T1, MecA (Staphylococcus aureus) (UniProt Q7DHH4); experiment: Binding affinity to PBP2a in clindamycin/erythromycin/spectinomycin-resistant mec-positive Staphylococcus aureus NRS70 assessed potentiation of piperacillin and tazobactam-induced bactericidal activity by measuring reduction in bacterial count at 0.5 times MIC measured after 24 hrs by time-kill assay
T1 sequence (whole entry): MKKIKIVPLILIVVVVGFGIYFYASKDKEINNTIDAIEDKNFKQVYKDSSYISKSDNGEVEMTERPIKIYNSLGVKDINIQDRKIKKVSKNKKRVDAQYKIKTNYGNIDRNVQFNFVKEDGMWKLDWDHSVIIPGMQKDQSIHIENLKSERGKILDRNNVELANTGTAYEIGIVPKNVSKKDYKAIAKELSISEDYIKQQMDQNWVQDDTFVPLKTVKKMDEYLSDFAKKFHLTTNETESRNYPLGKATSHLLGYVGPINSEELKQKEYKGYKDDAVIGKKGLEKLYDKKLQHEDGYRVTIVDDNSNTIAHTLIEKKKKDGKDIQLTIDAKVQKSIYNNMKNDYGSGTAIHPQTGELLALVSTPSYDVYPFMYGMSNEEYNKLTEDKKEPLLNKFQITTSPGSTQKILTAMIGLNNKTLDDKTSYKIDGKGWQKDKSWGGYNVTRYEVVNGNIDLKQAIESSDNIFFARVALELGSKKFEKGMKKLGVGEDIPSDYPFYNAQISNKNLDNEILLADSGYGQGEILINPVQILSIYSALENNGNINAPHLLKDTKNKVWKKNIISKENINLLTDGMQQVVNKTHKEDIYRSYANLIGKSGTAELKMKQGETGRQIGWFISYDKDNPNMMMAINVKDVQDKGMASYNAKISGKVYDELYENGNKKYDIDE

[23] = system: Enterococcus faecalis; experiment: Antibacterial activity against Enterococcus faecalis ATCC 29212 measured after 16 to 20 hrs by microdilution method; assay type: functional; method in brief: as §4
[24] = target: T1, MecA (Staphylococcus aureus); experiment: Binding affinity to PBP2a in clindamycin/erythromycin/spectinomycin-resistant mec-positive Staphylococcus aureus NRS70 assessed potentiation of piperacillin and tazobactam-induced bactericidal activity by measuring log reduction in bacterial count at 0.5 times MIC measured after 12 hrs by time-kill assay
[25] = system: Staphylococcus aureus; experiment: Bactericidal activity against methicillin resistant Staphylococcus aureus NRS70 infected in ICR mouse model of neutropenic thigh infection assessed as log reduction in bacterial count in thigh at 20 mg/kg, sc administered at 8 hrs interval for 3 times starting from 1 hr post infection and measured 24 hrs post infection; assay type: functional
Method in brief: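 Female ICR mice (6–8 weeks, 20–25 g) made neutropenic with cyclophosphamide 200 mg/kg ip at 4 and 1 days pre-infection; 0.1 mL NRS70 at 1 × 10^6 CFU/mL in brain heart infusion injected into right thigh; drug in 10% DMSO/90% water sc every 8 h ×3 from 1 h post-infection; thigh CFU counted at 24 h; n = 8/group; mean ± SEM, one-way ANOVA with Tukey test.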

[26] = system: Staphylococcus epidermidis; experiment: Antibacterial activity against Staphylococcus epidermidis ATCC 35547 measured after 16 to 20 hrs by microdilution method; assay type: functional; method in brief: as §1
[27] = Elimination half life in ICR mouse at 10 mg/kg, iv by UV-UPLC analysis; assay type: ADME, organism-based; conditions: ICR, in vivo, read-out: beta t1/2; method in brief: as §3
[28] = Elimination half life in ICR mouse at 10 mg/kg, po administered via gavage by UV-UPLC analysis; assay type: ADME, organism-based; conditions: in vivo, read-out: beta t1/2 (converted)

| Compound | MIC [1] [µg/mL] | MIC [2] [µg/mL] | selectivity ratio [3] | AUC(0-t) [4] [ng·h/mL] | MIC [5] [µg/mL] | MIC [6] [µg/mL] | MIC [7] [µg/mL] | selectivity ratio [8] | clearance [9] [mL/min/kg] | MIC [10] [µg/mL] | PPB [11] [%] | IC50 [12] [µg/mL] | CL [13] [%] | other results |
| --- | --- | --- | --- | --- | --- | --- | --- | --- | --- | --- | --- | --- | --- | --- |
| N#Cc1ccc(/C=C/c2nc3ccccc3c(=O)n2-c2cccc(S(N)(=O)=O)c2)cc1 | 0.06 (≈ 0.14 µM) | 0.06 (≈ 0.14 µM) | <=4 | 850 | 0.06 (≈ 0.14 µM) | 0.125 (≈ 0.292 µM) | 0.25 (≈ 0.583 µM) | > 1070 | 98 | 0.5 | 97.1 | > 64 | > 10 |  |
| C#Cc1ccc(/C=C/c2nc3ccccc3c(=O)n2-c2cccc(S(N)(=O)=O)c2)cc1 |  |  |  | 2970 |  | 0.06 (≈ 0.14 µM) |  | 1020 | 28.2 | 0.5 | 98.2 | 61 (≈ 143 µM) | > 10 |  |
| N#Cc1ccc(/C=C/c2nc3ccccc3c(=O)n2-c2cccc(NC(=O)CCc3cnc[nH]3)c2)cc1 |  |  |  |  |  |  | 8 (≈ 16.4 µM) |  |  |  |  |  |  | MIC [14]: 16 µg/mL (≈ 32.9 µM) |
| N#Cc1ccc(/C=C/c2nc3ccccc3c(=O)n2-c2ccc[n+]([O-])c2)cc1 | 1 (≈ 2.73 µM) | 2 (≈ 5.46 µM) |  |  | 1 (≈ 2.73 µM) | 4 (≈ 10.9 µM) | 2 (≈ 5.46 µM) | > 128 |  | 32 | 67.9 | > 128 |  | solubility [15]: Insoluble |
| N#Cc1ccc(/C=C/c2nc3ccccc3c(=O)n2-c2cccc(C(=O)O)c2)cc1 | 0.5 (≈ 1.27 µM) | 2 (≈ 5.08 µM) | <=4 |  | 2 (≈ 5.08 µM) | 1 (≈ 2.54 µM) | 2 (≈ 5.08 µM) |  |  | 8 |  | 173 (≈ 440 µM) |  | log(activity) [16]: <3; Vd [17]: 0.3 L/kg; MIC [18]: > 128 µg/mL; MIC [19]: 128 µg/mL (≈ 325 µM); MIC [20]: > 128 µg/mL; MIC [21]: 16 µg/mL (≈ 40.7 µM); Activity [22]: inactive; MIC [23]: > 128 µg/mL; log(activity) [24]: > 3; log(activity) [25]: 0.67; MIC [26]: 1 µg/mL (≈ 2.54 µM); half-life [27]: > 20 h; half-life [28]: > 20 h |
